Data published in paper PMC12800764 (ESMO Open, 2025).
“Also recorded” adds a separate entry of the source.

How the values were obtained:
[1] = system: patients with advanced, unresectable, or recurrent solid tumors; assay: Bone assessments; assay type: in vivo, human
In short: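 Both parts used DXA bone density at screening, C2D1 and every 12 weeks (±7 days) from C1D1. Fasting serum β-CTX was measured at screening, C2D1, C3D1, then every 8 weeks and at end of treatment. Dose-escalation added β-CTX at C1D15; expansion added DXA (C2D1 ±7 days) at end of treatment and when clinically indicated. Osteoporosis (T-score < −2.5) and untreated bone metastasis excluded patients.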

Apc^Min/+ mice = conditions: cited from earlier work
ECC10 xenograft = conditions: human gastric cancer cell line (ECC10) xenograft model; cited from earlier work
[2] = system: advanced, unresectable, or recurrent solid tumors; assay: Antitumor activity by investigators, RECIST v1.1, Study 103; assay type: in vivo, human
In short: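 Investigators assessed tumors by CT/MRI every 8 weeks, at end of treatment and when clinically indicated, using the screening modality and settings, per RECIST v1.1. Endpoints were objective response (CR/PR), disease control (CR/PR/SD) and clinical benefit (CR, PR, or SD lasting ≥23 weeks). All patients receiving ≥1 dose of oral test compound (b.i.d., 28-day cycles) were analysed.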

[3] = Plasma pharmacokinetics of E7386, noncompartmental analysis, Study 103; assay type: in vivo, human; conditions: 10-160 mg b.i.d.
bone formation = conditions: rats; 7-day repeated-dose toxicity study; ref Data on file; cited from earlier work
[4] = system: patients with advanced, unresectable, or recurrent solid tumors; assay: Safety assessments; assay type: in vivo, human
In short: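 Safety covered all AEs of any grade, including DLTs and serious AEs, graded by NCI CTCAE v5.0. Hematology, chemistry and urinalysis were sampled before dosing at scheduled visits. Oral test compound was given b.i.d. in 28-day cycles (10-160 mg dose-escalation; 100 or 120 mg expansion). The analysis set was all patients receiving ≥1 dose.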

[5] = system: activating transcription factor 4 pathway; conditions: preclinical models of HCC; cited from earlier work
[6] = system: patients with advanced, unresectable, or recurrent solid tumors; assay: Dose-limiting toxicity evaluation; assay type: in vivo, human
In short: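 A 3 + 3 escalation started at 10 mg b.i.d. oral, given continuously in 28-day cycles; 10, 15 and 20 mg were predefined. Above 20 mg, steps were 100%, 40%-60% or 25%-39% depending on treatment-related grade 2 or ≥3 toxicity. DLTs were drug-related AEs in cycle 1 (28 days), graded by CTCAE v5.0. Patients dosed as planned in C1, or having a DLT, formed the analysis set.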

advanced solid tumors = conditions: 0 of 25; cited from earlier work
desmoid tumors = conditions: patients with desmoid tumors; cited from earlier work
endometrial cancer = conditions: cited from earlier work

C=CCN1CC(=O)N2[C@@H](Cc3ccc(O)cc3F)C(=O)N(Cc3cccc(N4CC(N5CCN(CC)CC5)C4)n3)C[C@@H]2N1C(=O)NCc1ccccc1 [E7386]
Patients with T-score < −2.5 as per DXA scan during the study ([1]; 1 of 55 patients, spine: −2.4 at screening to −2.6 on C2D1): 1.8% | Patients with asymptomatic, post-baseline elevations in β-CTX >1000 pg/ml ([1]; 7 of 55 patients): 12.7% | Bone fractures ([1]; either part of the study): No bone fractures were reported; also recorded: no bone fracture was observed | Polyp formation in the intestine (Apc^Min/+ mice): suppressed polyp formation | Tumor growth (ECC10 xenograft): inhibited tumor growth | Patients achieving partial response (PR) ([2]; dose-escalation part, SBC at 15 mg b.i.d. and desmoid tumor at 80 mg b.i.d.): two | Partial responses ([2]; expansion part): No PRs were observed | Treatment duration with durable SD ([2]; expansion part, patient with CRC (APC/KRAS/TP53 mutations), 100 mg b.i.d., no tumor size reduction): ~7 months | Treatment duration with durable SD ([2]; expansion part, patient with HCC, 120 mg b.i.d., with tumor size reduction): ~7 months | Antitumor activity in patients with CRC ([2]; irrespective of APC mutation status): did not indicate antitumor activity | Treatment period of responder (PR) ([2]; patient with desmoid tumor, 80 mg b.i.d. cohort, ongoing at data cut-off): > 3.5 years | Treatment duration with durable SD ([2]; patient with solid pseudopapillary neoplasm of the pancreas, 30 mg b.i.d. cohort): > 2.5 years | E7386 exposure versus dose ([3]; single and repeat dose, large inter-subject variability): generally increased with dose | Time at which maximum plasma concentration was reached ([3]; after oral administration on C1D1): 0.5 to 2.0 h | Geometric mean accumulation ratios for AUC ([3]; for each dose): 1.12-3.81 | Geometric mean accumulation ratios for Cmax ([3]; for each dose): 0.65-3.97 | Doses at which effects on bone formation were observed (bone formation): ≥ 60 mg/kg | Deaths due to TEAEs ([4]; both parts): No patients died due to TEAEs | Nausea (TEAE) frequency ([4]; dose-escalation part): 83.3% | Patients with grade ≥3 TEAEs ([4]; dose-escalation part): 15 patients | Patients with grade ≥3 anemia ([4]; dose-escalation part): four | Vomiting (TEAE) frequency ([4]; dose-escalation part): 61.1% | TEAEs leading to dose interruption ([4]; dose-escalation part, 13 patients): 36.1% | Patients with TEAEs ([4]; dose-escalation part, 35 of 36 patients): 97.2% | TEAEs leading to dose reduction ([4]; dose-escalation part, one patient (decreased appetite)): 2.8% | TEAEs leading to study-drug discontinuation ([4]; dose-escalation part, two patients, not considered related to treatment): 5.6% | Nausea (TEAE) frequency ([4]; expansion part): 84.2% | Patients with grade ≥3 TEAEs ([4]; expansion part): 10 patients | Patients with grade ≥3 anemia ([4]; expansion part): two | Patients with grade ≥3 hyponatremia ([4]; expansion part): two | Patients with grade ≥3 nausea ([4]; expansion part): one | TEAEs leading to study-drug discontinuation ([4]; expansion part): No patient in the expansion part discontinued the study drug due to TEAEs | Vomiting (TEAE) frequency ([4]; expansion part): 73.7% | TEAEs leading to dose interruption ([4]; expansion part, 5 patients): 26.3% | Patients with TEAEs ([4]; expansion part, 18 of 19 patients): 94.7% | TEAEs leading to dose reduction ([4]; expansion part, four patients): 21.1% | Effect on activating transcription factor 4 pathway [5]: up-regulate the activating transcription factor 4 pathway | Patients with dose-limiting toxicities (grade 3 decreased appetite) ([6]; 160 mg b.i.d. cohort, cycle 1, dose-escalation): two | Dose-limiting toxicities ([6]; 10-120 mg b.i.d. cohorts, dose-escalation): no DLTs were observed | Recommended dose of E7386 monotherapy ([6]; oral, 28-day cycles): 120 mg b.i.d.

Cc1c(-c2ccnc(C(F)(F)F)c2)ncn1CC(=O)Nc1ccc(-c2cnccn2)cn1 [RXC004]
Objective response rate (ORR) (advanced solid tumors): 0%

C[C@@H]1C[C@H](C)CN(S(=O)(=O)c2ccc3c(c2)C(=NO)c2cc(S(=O)(=O)N4C[C@H](C)C[C@H](C)C4)ccc2C3=NO)C1 [tegavivint]
Nausea incidence (desmoid tumors): 33%

B1: DKN-01: a DKK-1 antibody targeting the Wnt signaling pathway (antibody, chains of the INN, looked up, V domains shown)
VH: EVQLVESGGGLVQPGGSLRLSCAASGFTFSSYTMSWVRQAPGKGLEWVATISGGGFGTYYPDSVKGRFTISRDNAKNSLYLQMNSLRAEDTAVYYCARPGYNNYYFDIWGQGTTVTVSS
VL: EIVLTQSPATLSLSPGERATLSCHASDSISNSLHWYQQKPGQAPRLLIYYARQSIQGIPARFSGSGSGTDFTLTISSLEPEDFAVYYCQQSESWPLHFGGGTKVEIK
TEAE nausea incidence (endometrial cancer): 48.3% | TEAE vomiting incidence (endometrial cancer): 24.1% | Objective response rate (ORR) (endometrial cancer; endometrial cancer, 2 of 26): 7.7%
